# Most compounds without a hit are left out; they make up all but 4% or so of the library.
# Arrestin-AP2 inh: inhibitors of beta-arrestin/AP2 binding, primary screen, biochemical, GPCR trafficking, flow cytometry. AID 504490, 2011. beta-arrestin 1 C-terminal peptide binding to AP2 beta2-adaptin appendage (human). hit rate 0.31% among 340,000. inhibition, % at 10 µM. FITC-arrestin peptide / GST-AP2 beads; AP2 beta2 appendage carries R879A mutation;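 active means inhibition above a set limit, near 3 SD of compounds lacking own fluorescence, cut at about 54% in these data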
#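 System: GST-AP2 R879A bound to glutathione beads, E. coli-expressed. Also added: 50 nM FITC-arrestin peptide. Schedule: compound with beads 12 min RT, then probe 1 h RT. Signal: bead flow cytometry, FITC channel. Read-out basis: percent response.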
# NR3A LBD binder: binders of NR3A ligand-binding domain, primary screen, biophysical, differential scanning fluorimetry, uHTS; Glutamate receptor ionotropic, NMDA 3A (GRIN3A) ligand-binding domain; AID 1259313, 2017; Tm shift relative to glycine control, % at 25 µM; NR3A LBD differential scanning fluorimetry, Tm shift; 0% = protein alone, 100% = glycine-bound protein; hit rate 2.5% among 340,000;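 active means melting temperature shift of at least 10% of the positive control shift, at one fixed dose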
# Cardio protect: cardioprotection against H2O2-induced cell death, primary screen, uHTS, H9c2 cells, ATPLite luminescence. hit rate 0.63% among 360,000. H9c2 cardiomyocytes, H2O2 injury protection, 2 h. protection from H2O2 cell death, % at 20 µM;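 active means compounds giving at least 50% protection of heart cells from peroxide-induced death in the single-dose screen, raw or plate-pattern-corrected value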
# iPSC survival up: enhancers of single-cell hiPSC survival, primary screen, ATPlite luminescence; 100% = ROCK inhibitor wells, 0% = DMSO; survival enhancement, % at 20 µM; hit rate 0.044% among 360,000; in the data active means survival enhancement above about 18%;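 further: cells exposed to compounds for 16 hours before the ATP read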
# SENP1 FRET inh: human SENP1 catalytic domain inhibitors, primary screen, biochemical, FRET, uHTS; recombinant SENP1 catalytic domain, CyPet-SUMO1-YPet FRET cleavage; inhibition, % at 10 µM; hit rate 0.21% among 360,000;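 active means inhibition at least 30% at 10 µM, raw YFP signal under a set limit, fluorescence ratio 0.5 to 1.5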
#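 Test system: hSENP1 catalytic domain, recombinant; Amount: 20 pM final SENP1 enzyme; Medium: Tris pH 8 buffer plus EDTA, NaCl, BME, BSA, NP40, catalase; Schedule: 50 min enzyme reaction, room temperature, light-protected; Technique: FRET fluorescence in CFP and YFP emission channels; Controls: no-enzyme wells low, DMSO-plus-enzyme wells high control.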
# FAS-TE inh: FAS thioesterase domain inhibitors, primary screen, biochemical, fluorescence intensity, uHTS; Fatty acid synthase (Homo sapiens), P49327; recombinant FAS-TE, OMFH fluorogenic substrate, fluorescence endpoint; inhibition, % at 15 µM; hit rate 0.67% among 360,000; AID 602261, 2012;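 active means compounds whose normalised, plate-corrected inhibition of enzyme fluorescence in the single-dose primary screen is 50% or more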
# Arr AP2 CP1: inhibitors of arrestin peptide binding to AP2, confirmation, biochemical, cherry pick 1, flow cytometry beads; shares compounds with Arrestin-AP2 inh; GST-AP2 beads, FITC arrestin peptide binding; GST-fused beta2-adaptin appendage, R879A mutant; inhibition, % at 10 µM; hit rate 2% among 1,300;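 active means inhibition above a set limit, roughly 3 SD of non-fluorescent compound noise, cut at about 38% in these data; inactive means inhibition at or below that limit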;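 further: loss of bead fluorescence from 50 nM FITC arrestin peptide bound to appendage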
# GST GSH counter: GST-fluorescein capture on glutathione beads, confirmation, artefact control for arrestin-AP2 inhibitor project, biochemical, cherry pick 1, flow cytometry; inhibition, % at 10 µM; GST-fluorescein binding to GSH beads, fluorescence, counter-screen; shares compounds with Arrestin-AP2 inh; AID 588338, 2011; hit rate 2% among 1,300;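 active means inhibition above 50%, about 3 SD of the inhibition seen with non-fluorescent compounds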;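 further: fluorescein maleimide labelled GST captured on 4 micron glutathione beads; higher means more loss of bead fluorescence from quenching or blocked binding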
# Numbers stand for hits; i = inactive; nt = no result given.
SMILES,Arrestin-AP2 inh,NR3A LBD binder,Cardio protect,iPSC survival up,SENP1 FRET inh,FAS-TE inh,others
CCN(CC)S(=O)(=O)c1ccc(NN=C(C#N)C#N)cc1,i,13.3,i,i,i,i,
Cc1cccc(CSc2nc3c(cc2C#N)CN(C)CC3)c1,i,i,i,i,i,i,
CCOC(=O)[C@]12Cc3cc(OC)ccc3[C@H]1N(Cc1ccccc1)C(=O)c1ccccc12,i,i,i,i,i,i,
O=C1NC(=O)N(CCC2=CCCCC2)C(=O)/C1=C\c1cccs1,55.1,i,i,i,i,i,Arr AP2 CP1=i;GST GSH counter=i
O=c1[nH]c2ccccc2n1C1CCN(C(c2ccnc3ccccc23)c2nnnn2-c2ccc3c(c2)OCCO3)CC1 (stereo unspecified),nt,nt,i,i,i,i,
N[C@@H](Cc1c[nH]c2ccccc12)c1nnc(SCc2ccc(F)cc2)o1,i,12.7,i,i,i,i,
COc1ccc(N2C(=O)CC(N3CCC(n4c(=O)[nH]c5ccccc54)CC3)C2=O)cc1 (stereo unspecified),i,i,i,i,i,i,
COc1ccc(-n2nnnc2C(c2ccccc2)N2CCC3(CC2)C(=O)NCN3c2ccccc2)cc1 (stereo unspecified),nt,nt,i,i,i,i,
O=C(COC(=O)c1ccc(O)cc1)Nc1ccc(Cl)cc1C(=O)c1ccccc1,i,17.9,i,i,i,i,
COc1ccc(CCNC(=O)c2c(N)n(CCN3CCOCC3)c3nc4ccccc4nc23)cc1OC,i,i,56.8,i,i,i,
CNCC[C@@H](Oc1ccc(C(F)(F)F)cc1)c1ccccc1,i,i,i,i,i,i,
O=C(NCC1=C(c2cccc3ccccc23)C[C@@H]2CC[C@H]1N2Cc1ccco1)c1cccs1,nt,nt,i,i,i,i,
Nc1ccc2cc(Br)ccc2c1,60.5,i,i,i,i,i,Arr AP2 CP1=i;GST GSH counter=i
C[C@]12CC[C@@H](O)CC1=CCC1C2CC[C@@]2(C)C1CC[C@@H]2O (stereo partly specified),nt,nt,i,i,i,i,
Cc1ccc(CC(=O)N2CCN(C)CC2)cc1,55.0,i,i,i,i,i,Arr AP2 CP1=i;GST GSH counter=i
CCOC(=O)[C@]12Cc3cc(OC)ccc3[C@H]1N(Cc1ccccc1)C(=O)c1cc(F)c(F)cc12,i,12.9,i,i,i,i,
Oc1c(Cl)c(Cl)c(Cl)c(Cl)c1Cl,i,18.8,i,i,i,i,
Cc1cc(C)cc(N2C(=O)NC(=O)/C(=C\c3cccn3-c3ccccc3)C2=O)c1,i,23.9,i,i,i,i,
CCOC(=O)[C@]12Cc3ccccc3[C@H]1N(C(C)C)C(=O)c1cc(OC)ccc12,nt,nt,nt,i,i,i,
Cc1ccc2c(c1)C1CN(C)CCC1N2C(=S)Nc1cccnc1 (stereo unspecified),i,i,i,i,i,i,
C[C@@H]1COc2cccc(N3CCN(C)CC3)c2S(=O)(=O)N1,nt,nt,nt,i,i,i,
COC1=C(OC)[C@]23CCc4ccc(OC)c(OC)c4[C@]2(CCN3C)CC1=O,i,12.9,i,i,i,i,
CCOC(=O)[C@]12Cc3cc(C)ccc3[C@H]1N(Cc1ccccc1)C(=O)c1ccccc12,i,11.5,i,i,i,i,
O=C(Nc1ccc(Cl)cc1)Nc1nccs1,i,28.2,i,i,i,i,
Cc1cccc(Cn2cc(C=O)c3ccccc32)c1,i,i,i,i,i,i,
SMILES,Arrestin-AP2 inh,NR3A LBD binder,Cardio protect,iPSC survival up,SENP1 FRET inh,FAS-TE inh,others
Nc1ccc(Br)cc1,i,i,i,i,i,i,
C=CCn1c(=O)c(C=Nc2cccc([N+](=O)[O-])c2)c(O)n(CCCC)c1=O,i,i,i,i,i,i,
COC1C(C)OC(OC2CC(C)(O)Cc3cc4c(c(O)c32)C(=O)c2c(O)cc3c(c2C4=O)OC2OC3(C)C(O)C(N(C)C)C2O)C(OC)C1(C)OC (stereo unspecified),i,i,i,i,i,i,
CCN(CC)c1ccc(/C=C/[N+](=O)[O-])cc1,i,i,i,i,32.2,i,
CCOC(=O)c1c(/N=C/c2c(O)n(-c3cccc(C)c3)c(=O)[nH]c2=O)sc2c1CCCC2,i,24.0,i,i,i,i,
O=C1NCN(c2ccccc2)C12CCN(C(CCc1ccccc1)c1nnnn1C1CCCC1)CC2 (stereo unspecified),nt,nt,i,i,i,i,
Cc1cc(C)c(S(=O)(=O)N2Cc3ccccc3-n3nncc3C2)c(C)c1,nt,nt,i,i,i,i,
CC(C)n1c(O)c(C2c3cc(Cl)ccc3Oc3[nH]c(=O)n(C(C)C)c(=O)c32)c(=O)[nH]c1=O (stereo unspecified),i,i,i,26.0,i,i,
O=C1NC(=O)N(c2ccccc2F)C(=O)/C1=C/c1ccc(Sc2nc3ccccc3[nH]2)o1,i,102.3,i,i,i,i,
CCC(c1nnnn1-c1ccc(OC)cc1)N1CCC(n2c(=O)[nH]c3ccccc32)CC1 (stereo unspecified),nt,nt,i,i,i,i,
Cc1ccc2c(c1)C1CN(C)CCC1N2C(=O)Nc1cccc(Cl)c1 (stereo unspecified),i,17.2,i,i,i,i,
Cc1ccc(Cn2nnnc2CN2CCC(n3nnc4cc(C)ccc43)CC2)cc1,i,i,i,i,i,i,
O=C1CC(c2cccnc2)=NN1c1ccc(Cl)cc1Cl,61.4,i,i,i,i,i,Arr AP2 CP1=i;GST GSH counter=i
S=C1NC2(CCCCC2)NC12CCCCC2,i,16.4,i,i,i,i,
Cc1cccc(C)c1-n1nnnc1C(c1cccs1)N1CCC2(CC1)C(=O)NCN2c1ccccc1 (stereo unspecified),nt,nt,i,i,i,i,
O=C1CC2OCC=C3CN4CCC56c7ccccc7N1C5C2C3CC46O (stereo unspecified),nt,nt,i,i,i,i,
CCC(c1nnnn1Cc1ccccc1)N1CCC(n2c(=O)[nH]c3ccccc32)CC1 (stereo unspecified),nt,nt,51.1,i,i,i,
CCC1([N+](=O)[O-])COP(=O)(NCc2cccnc2)OC1 (stereo unspecified),i,12.6,i,i,i,i,
COc1ccc(OC(=O)N(C)C[C@@H]2OCc3cnnn3CCCC(=O)N([C@@H](C)CO)C[C@@H]2C)cc1,nt,nt,i,i,i,i,

# Screening data as filed in PubChem BioAssay.
